Converted amounts (≈) assume the structure as drawn. Where two headings read alike, the source gives them in different places.
Experiments:
[1] = tested on: non-small cell lung cancer (A549) cells; experiment: MTT cytotoxicity assay, A549; format: cell-based, human; settings: for SI A549 (selectivity index): IC50 in HDF / IC50 in A549, 96 h; for IC50: read-out: IC50 A549
How it was run: (§1)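 Cells were grown in RPMI 1640 with 10% FCS, 2 mM L-glutamine and 1% penicillin-streptomycin at 37 °C under 5% CO2. They were seeded at 1 × 10^4 cells/ml, left overnight to adhere, and exposed 96 h to test compound diluted in medium (six final levels, 1–600), with DMSO-matched and cisplatin controls. MTT at 5 mg/ml was added for 4 h, formazan dissolved in DMSO, and A540 read, in triplicate. IC50 was fitted from the data. SI = IC50 in HDF / IC50 in this line.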

[2] = tested on: glioblastoma (U-87 MG) cells; experiment: MTT cytotoxicity assay, U-87 MG; format: cell-based, human; settings: for SI U87 (selectivity index): IC50 in HDF / IC50 in U87, 96 h; for IC50: read-out: IC50 U87
How it was run: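 U-87 MG cells were cultured in DMEM with 10% FCS, 2 mM L-glutamine and 1% penicillin-streptomycin at 37 °C, 5% CO2. Seeding was 1 × 10^4 cells/ml; after overnight adherence, test compound diluted in medium (six final levels, 1–600) was applied for 96 h alongside DMSO-matched and cisplatin controls. Read-out: MTT 5 mg/ml for 4 h, DMSO solubilisation, A540, in triplicate, IC50 fitted. SI = IC50 in HDF / IC50 in U87.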

[3] = tested on: human dermal fibroblast (HDF, human dermal cell line); experiment: MTT cytotoxicity assay, normal cells; format: cell-based; settings: read-out: IC50 HDF
How it was run: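 Human dermal fibroblasts were maintained in DMEM with 10% FCS, 2 mM L-glutamine and 1% penicillin-streptomycin (37 °C, 5% CO2). They were seeded at 1 × 10^4 cells/ml, allowed to adhere overnight, then treated 96 h with serially diluted test compound (six final levels, 1–600) beside DMSO-matched vehicle and cisplatin controls. Then MTT 5 mg/ml was added for 4 h, formazan taken up in DMSO, and absorbance read at 540 nm, in triplicate. IC50 was fitted.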

[4] = tested on: HDF, U87, MCF-7 and A549 cells; experiment: Morphological analysis; format: cell-based, human; settings: 96 h, treatment at the respective IC50 for each cell line
How it was run: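 HDF, U87, MCF-7 and A549 cells were seeded at 1 × 10^4 cells/ml in flat-bottom plates and adhered overnight. They were then treated 96 h with test compound serially diluted in medium (final 1–600 μM/ml). Controls were untreated and DMSO-matched wells, plus cisplatin at 1–100 μM/mL. Cells were fixed in ice-cold methanol for 30 min at 4 °C, stained with hematoxylin, and viewed by inverted light microscopy.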

[5] = tested on: breast cancer (MCF7) cells; experiment: MTT cytotoxicity assay, MCF7; format: cell-based, human; settings: for SI MCF-7 (selectivity index): IC50 in HDF / IC50 in MCF-7, 96 h; for IC50: read-out: IC50 MCF-7
How it was run: as §1

[6] = tested on: Staphylococcus aureus (ATCC 10145); experiment: Agar diffusion test, S. aureus; format: cell-based; settings: ATCC10145, read-out: Zone of inhibition SA
[7] = tested on: Gram-positive and Gram-negative bacterial test strains; experiment: Antibacterial activity, whole panel of test strains; format: cell-based; settings: agar diffusion
How it was run: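 Disc diffusion followed CLSI (2012). Test compound at 10, 50 and 100 μg/disc was loaded on 6-mm blank filter discs laid on Mueller Hinton agar seeded at 10^6 cells/ml. Strains were S. aureus ATCC 10145, B. cereus ATCC 11778, B. subtilis ATCC 6633, P. aeruginosa ATCC 13048 and E. coli ATCC 25922. Inhibition zones were recorded.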

[8] = tested on: cancer cell lines (U87, MCF-7 and A549) compared to normal cells (HDF); experiment: MTT cytotoxicity, cancer cell lines compared to normal cells; format: cell-based, human; settings: 96 h treatment
How it was run: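 A549 and MCF7 grown in RPMI 1640, HDF and U87 in DMEM, each with 10% FCS, 2 mM L-glutamine, 1% pen-strep, 37 °C, 5% CO2. Cells at 1 × 10^4 cells/ml were adhered overnight, then exposed 96 h to test compound (final 1–600 […] in medium). Controls were blank, untreated, DMSO-matched and cisplatin (1–100 μM/mL). MTT 5 mg/ml for 4 h; DMSO-solubilised formazan read at 540 nm, triplicate. IC50 from curve fitting; selectivity index = HDF IC50 / cancer-line IC50.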

[9] = tested on: Escherichia coli (ATCC 25922); experiment: Agar diffusion test, E. coli; format: cell-based; settings: ATCC25922, read-out: Zone of inhibition EC
[10] = tested on: Escherichia coli (ATCC 25922); experiment: Micro-broth dilution assay; format: cell-based; settings: ATCC25922, read-out: MIC EC
[11] = tested on: B. subtilis (ATCC 6633); experiment: Micro-broth dilution assay; format: cell-based; settings: Bacillus subtilis, ATCC6633, read-out: MIC BS
[12] = DPPH radical scavenging assay
[13] = tested on: Pseudomonas aeruginosa (ATCC 13048); experiment: Micro-broth dilution assay; format: cell-based; settings: ATCC13048, read-out: MIC PA
[14] = ABTS radical scavenging assay
[15] = tested on: Bacillus cereus (ATCC 11778); experiment: Micro-broth dilution assay; format: cell-based; settings: ATCC11778, read-out: MIC BC
[16] = tested on: Staphylococcus aureus (ATCC 10145); experiment: Micro-broth dilution assay; format: cell-based; settings: ATCC10145, read-out: MIC SA
[17] = tested on: Pseudomonas aeruginosa (ATCC 13048); experiment: Agar diffusion test, P. aeruginosa; format: cell-based; settings: ATCC13048, read-out: Zone of inhibition PA
[18] = tested on: Bacillus cereus (ATCC 11778); experiment: Agar diffusion test, B. cereus; format: cell-based; settings: ATCC11778, read-out: Zone of inhibition BC

SMILES | SI A549 (selectivity index) [1] | SI U87 (selectivity index) [2] | SI MCF-7 (selectivity index) [5] | zone of inhibition at 100 µg/disc [6] | zone of inhibition at 300 µg/disc [6] | zone of inhibition at 500 µg/disc [6] | inhibition zones, range over susceptible strains [7] | cytotoxic / anti-proliferative activity in words [8] | zone of inhibition at 100 µg/disc [9] | zone of inhibition at 300 µg/disc [9] | zone of inhibition at 500 µg/disc [9] | MIC [10] | MIC [11] | IC50 ± SD, DPPH [12] | % inhibition ±SD, DPPH ([12]; 10 μg/ml) | % inhibition ±SD, DPPH ([12]; 25 μg/ml) | % inhibition ±SD, DPPH ([12]; 50 μg/ml) | % inhibition ±SD, DPPH ([12]; 100 μg/ml) | IC50 ([1]; Homo sapiens, A549, 96 h) | MIC [13] | also measured
N.N.[Cl][Pt][Cl] [Cisplatin, reference compound] | 1.3 | 1.5 | 1.5 | – | – | – | – | – | – | – | – | – | – | – | – | – | – | – | – | – | IC50 ([1]; MTT, 96 h treatment): 30.4 ± 5.2 µM; IC50 ([2]; MTT, 96 h treatment): 28.3 ± 5.3 µM; IC50 ([3]; MTT, 96 h treatment): 40.9 ± 5.4 µM; morphological changes of treated cancer cells [4]: became rounded and separated from each other, shrank, and underwent nuclear condensation; IC50 ([5]; MTT, 96 h treatment): 26.9 ± 4.7 µM
COC(=O)c1cn(C2CC2)c2cc(N3CCN(C(=O)c4c(C)nnn4-c4ccc(Cl)cc4)CC3)c(F)cc2c1=O [Compound 6c, methyl 7-(4-(1-(4-chlorophenyl)-4-methyl-1H-1,2,3-triazole-5-carbonyl)piperazin-1-yl)-1-cyclopropyl-6-fluoro-4-oxo-1,4-dihydroquinoline-3-carboxylate] | 1.2 | 23.9 | 4.8 | 10.6 ± 1.2 mm | 12.3 ± 0.6 mm | 13.3 ± 0.3 mm | 13 to 16 mm | significant cytotoxic activity against only U-87 and MCF-7 cancer cell lines | 11.3 ± 0.7 mm | 13.6 ± 1.2 mm | 14.6 ± 0.3 mm | > 500 µg/mL | > 500 µg/mL | 43.1 ± 1.8 µg/mL (≈ 76.3 µM) | 24.6 ± 1.8% | 31.7 ± 0.3% | 52.2 ± 0.2% | 71.4 ± 0.7% | 239 ± 7.9 µM | 500 µg/mL (≈ 885 µM) | IC50 ± SD, ABTS [14]: 35.1 ± 2.0 µg/mL (≈ 62.1 µM); % inhibition ±SD, ABTS ([14]; 5 μg/ml): 14.8 ± 0.6%; % inhibition ±SD, ABTS ([14]; 10 μg/ml): 33.3 ± 0.8%; % inhibition ±SD, ABTS ([14]; 25 μg/ml): 42.7 ± 0.4%; % inhibition ±SD, ABTS ([14]; 50 μg/ml): 59.8 ± 0.3%; % inhibition ±SD, ABTS ([14]; 100 μg/ml): 65.7 ± 0.1%; MIC [15]: 500 µg/mL (≈ 885 µM); MIC [16]: > 500 µg/mL; zone of inhibition at 100 µg/disc [17]: 12.3 ± 0.6 mm; zone of inhibition at 300 µg/disc [17]: 14.6 ± 0.6 mm; zone of inhibition at 500 µg/disc [17]: 16.3 ± 0.6 mm; IC50 ([2]; Homo sapiens, U-87 MG, 96 h): 12.3 ± 5.5 µM; IC50 ([3]; Homo sapiens, Fibroblast, 96 h): 294 ± 11.4 µM; zone of inhibition at 100 µg/disc [18]: 12.7 ± 0.6 mm; zone of inhibition at 300 µg/disc [18]: 13.7 ± 1.1 mm; zone of inhibition at 500 µg/disc [18]: 15.3 ± 0.7 mm; IC50 ([5]; Homo sapiens, MCF7, 96 h): 61.6 ± 11.1 µM
COC(=O)c1cn(C2CC2)c2cc(N3CCN(C(=O)c4c(C)nnn4-c4ccc(C(F)(F)F)cc4)CC3)c(F)cc2c1=O [Compound 6d, methyl 7-(4-(1-(4-trifluoromethylphenyl)-4-methyl-1H-1,2,3-triazole-5-carbonyl)piperazin-1-yl)-1-cyclopropyl-6-fluoro-4-oxo-1,4-dihydroquinoline-3-carboxylate] | 1.4 | 111.4 | 3.4 | 10.3 ± 0.6 mm | 12.3 ± 0.6 mm | 14.6 ± 1.2 mm | 12–14 mm | significant cytotoxic activity against only U-87 and MCF-7 cancer cell lines | 8.3 ± 1.5 mm | 10.3 ± 0.7 mm | 12.6 ± 0.7 mm | > 500 µg/mL | > 500 µg/mL | 58.8 ± 1.7 µg/mL (≈ 98.2 µM) | 26.0 ± 0.9% | 42.1 ± 0.6% | 46.2 ± 0.3% | 68.7 ± 0.1% | 308 ± 12.1 µM | 500 µg/mL (≈ 835 µM) | % inhibition ±SD, DPPH ([12]; 5 μg/ml): 13.8 ± 0.2%; IC50 ± SD, ABTS [14]: 31.7 ± 1.9 µg/mL (≈ 53 µM); % inhibition ±SD, ABTS ([14]; 5 μg/ml): 21.1 ± 1.0%; % inhibition ±SD, ABTS ([14]; 10 μg/ml): 33.7 ± 0.7%; % inhibition ±SD, ABTS ([14]; 25 μg/ml): 42.8 ± 0.3%; % inhibition ±SD, ABTS ([14]; 50 μg/ml): 61.6 ± 0.6%; % inhibition ±SD, ABTS ([14]; 100 μg/ml): 66.5 ± 0.6%; MIC [15]: > 500 µg/mL; MIC [16]: 500 µg/mL (≈ 835 µM); zone of inhibition at 100 µg/disc [17]: 11.7 ± 0.6 mm; zone of inhibition at 300 µg/disc [17]: 13 ± 0.3 mm; zone of inhibition at 500 µg/disc [17]: 13.3 ± 0.6 mm; IC50 ([2]; Homo sapiens, U-87 MG, 96 h): 3.82 ± 2.9 µM; IC50 ([3]; Homo sapiens, Fibroblast, 96 h): 425 ± 18.5 µM; zone of inhibition at 100 µg/disc [18]: 9.6 ± 1.2 mm; zone of inhibition at 300 µg/disc [18]: 11 mm; zone of inhibition at 500 µg/disc [18]: 13.3 ± 0.6 mm; IC50 ([5]; Homo sapiens, MCF7, 96 h): 124 ± 10.6 µM

Source: PMC10731006 (Heliyon, 2023)
